According to article PMC3689924 (Pharmacology, 2012):
Like-named read-outs stand apart in the source and are kept apart here.

Key:
[1] = assay type: in vitro ADME, human; details: for TQD concentration in plasma after storage: mean±SD of four determinations
How it was run: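 Plasma was spiked at 0.1, 0.5 and 2.0 μg/ml and split into 16 aliquots per level. Four aliquots were analysed by HPLC at once as the baseline. The rest were stored 24 h, 1 month or 3 months at RT, 4°C, −20°C or −80°C, then quantified. Results are given as mean of four determinations and percent of baseline; stability criterion was 95%.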

[2] = Safety and tolerability of single i.v. doses of TQD in healthy volunteers; assay type: in vivo, human
How it was run: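 15 healthy males were given single i.v. infusions at 4, 6 or 8 mg/kg and kept on the ward under continuous observation until 24 h after infusion end. Blood pressure, heart rate and ECG were recorded repeatedly over the first 24 h. Monitoring included clinical chemistry, coagulation, haematology and adverse events. Physical examination, vital signs, AE check, and blood and urine analysis were repeated within one week.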

[3] = system: Pgp at the human BBB; details: cited from earlier work
[4] = system: Pgp; details: 2 mg/kg dose; cited from earlier work
[5] = system: Pgp; details: at low concentrations; cited from earlier work
[6] = system: breast cancer resistance protein (BCRP); details: at low concentrations; cited from earlier work
[7] = single i.v. doses up to 8 mg/kg BW

## COc1cc2c(cc1OC)CN(CCc1ccc(NC(=O)c3cc(OC)c(OC)cc3NC(=O)c3cnc4ccccc4c3)cc1)CC2 [TQD, tariquidar]
[1]; 0.5 μg/ml, −20°C, 3 months
  percent of baseline: 36.4%
  TQD concentration in plasma after storage: 0.18 ± 0.014 µg/mL
[1]; 0.5 μg/ml, −20°C, 24 h
  percent of baseline: 99%
  TQD concentration in plasma after storage: 0.49 ± 0.014 µg/mL
[1]; 0.5 μg/ml, −80°C, 1 month
  percent of baseline: 82.3%
  TQD concentration in plasma after storage: 0.41 ± 0.030 µg/mL
[1]; 0.5 μg/ml, −80°C, 3 months
  percent of baseline: 53.9%
  TQD concentration in plasma after storage: 0.27 ± 0.023 µg/mL
[1]; 0.5 μg/ml, −80°C, 24 h
  percent of baseline: 100%
  TQD concentration in plasma after storage: 0.50 ± 0.025 µg/mL
[1]; 2.0 μg/ml, 4°C, 1 month
  percent of baseline: 9.5%
  TQD concentration in plasma after storage: 0.19 ± 0.004 µg/mL
[1]; 2.0 μg/ml, 4°C, 3 months
  percent of baseline: 5.6%
  TQD concentration in plasma after storage: 0.11 ± 0.006 µg/mL
[1]; 2.0 μg/ml, 4°C, 24 h
  percent of baseline: 98.5%
  TQD concentration in plasma after storage: 1.97 ± 0.050 µg/mL
[1]; 2.0 μg/ml, RT, 1 month
  percent of baseline: 9.1%
  TQD concentration in plasma after storage: 0.18 ± 0.003 µg/mL
[1]; 2.0 μg/ml, RT, 3 months
  percent of baseline: 2.8%
  TQD concentration in plasma after storage: 0.054 ± 0.004 µg/mL
[1]; 2.0 μg/ml, RT, 24 h
  percent of baseline: 101%
  TQD concentration in plasma after storage: 2.02 ± 0.081 µg/mL
[1]; 2.0 μg/ml, −20°C, 1 month
  percent of baseline: 75.8%
  TQD concentration in plasma after storage: 1.51 ± 0.065 µg/mL
[1]; 2.0 μg/ml, −20°C, 3 months
  percent of baseline: 48.3%
  TQD concentration in plasma after storage: 0.97 ± 0.084 µg/mL
[1]; 2.0 μg/ml, −20°C, 24 h
  percent of baseline: 99%
  TQD concentration in plasma after storage: 1.98 ± 0.075 µg/mL
[1]; 2.0 μg/ml, −80°C, 1 month
  percent of baseline: 80.6%
  TQD concentration in plasma after storage: 1.62 ± 0.068 µg/mL
[1]; 2.0 μg/ml, −80°C, 3 months
  percent of baseline: 61.5%
  TQD concentration in plasma after storage: 1.23 ± 0.056 µg/mL
[1]; 2.0 μg/ml, −80°C, 24 h
  percent of baseline: 100.5%
  TQD concentration in plasma after storage: 2.01 ± 0.064 µg/mL
[1]; 0.1, 0.5 and 2.0 μg/ml
  concentration dependency of degradation rate in plasma: No concentration dependency
[1]; 1 month, 3 months, even at −80°C
  stability in plasma on storage longer than 24 h: pronounced degradation
[1]; 24 h at RT, 4°C, −20°C and −80°C
  stability in plasma (criterion 95%): stable
[1]; one month at −20°C
  concentration remaining relative to original values: 74-78%
[1]; one month at −80°C
  concentration remaining relative to original values: 78-82%
[1]; one month of storage at RT or at 4°C
  concentration remaining relative to original concentration: approximately 10%
[2]; 15 subjects, 4-8 mg/kg i.v.
  cases of metallic taste in the mouth: five cases
[2]; during and after TQD administration
  heart rate, blood pressure and ECG: did not significantly change
[2]; single i.v. doses 4, 6, 8 mg/kg
  dose limiting toxicities: No dose limiting toxicities
[2]; [7]
  serious or severe AEs: no serious or severe AEs
  tolerability: generally well tolerated
[2]; whole study period
  blood chemistries, complete blood count and coagulation: No subject had any significant change
[3]; 8 mg/kg TQD dose, healthy subjects, PET
  increase in (R)-[11C]verapamil brain distribution: 3 fold
[3]; 8 mg/kg TQD dose, plateau in concentration-response curve
  inhibition of Pgp at the human BBB: complete inhibition
[3]; read-out: half-maximum effect concentration (EC50) for functional inhibition of Pgp at the human BBB
  EC50: 669 nM
[4]
  inhibition of Pgp-mediated rhodamine 123 efflux from CD56-positive lymphocytes: fully inhibit
[5]
  transport by Pgp: transported
[6]
  transport by breast cancer resistance protein (BCRP): transported
